In ChEMBL document CHEMBL4422642, “Antiproliferative and Antimigratory Effects of a Novel YAP-TEAD Interaction Inhibitor Identified Using in Silico Molecular Docking” (J Med Chem, 2019):
pEC50, pIC50: −log10 of the molar value. Active and inactive are the calls of the source. The rule behind the calls is not given here.

Experiments:
HeLa [1] = experiment: Antiproliferative activity against human HeLa cells assessed as reduction in EdU incorporation after 24 hrs by Hoechst 33342 staining-based fluorescence assay; format: functional, cell-based
Outline: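 Click-iT EdU assay. Cells were treated with compound for 24 h total, with 10 μM EdU present for the final labeling period. Cells were then fixed in 4% formaldehyde, stained for EdU and counterstained with Hoechst 33342 for 20 min. EdU-positive nuclei were counted in at least three fields per well; n = 4.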

[2] = Inhibition of TEAD (unknown origin) expressed in human HeLa cells after 6 hrs by nanoluciferase reporter gene assay; format: cell-based
Outline: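 HeLa cells stably transduced with a lentiviral 8×TEAD-element secreted nanoluciferase reporter were seeded at 2 × 10^4 cells/well and grown 48 h. They were washed and treated with compound for 2 h, washed again and re-treated for 4 h. Secreted nanoluciferase in the conditioned medium was assayed with NanoGlo; n = 3.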

Rattus norvegicus [3] = organism: Rattus norvegicus; experiment: Inhibition of TEAD in rat VSMC assessed as reduction in THBS m-RNA expression at 60 uM by RT-qPCR analysis
Outline: (§1)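 Rat aortic VSMCs (male Sprague-Dawley, 10% FCS/DMEM) were treated with 60 μM compound for 6 h; n = 3. Total RNA was reverse-transcribed with random primers and quantified by SYBR Green qPCR. Data were normalized to nonstimulated controls.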

[4] = target: T1, Transcriptional enhancer factor TEF-5 (Homo sapiens, UniProt Q99594); experiment: Inhibition of Gal4-fused TEAD3 (unknown origin) interaction with YAP expressed in human HeLa cells assessed as basal transcriptional activity level up to 100 uM after 6 hrs by nanoluciferase reporter gene assay; format: cell-based
T1 sequence (Q99594 whole entry, the tested form may be a part): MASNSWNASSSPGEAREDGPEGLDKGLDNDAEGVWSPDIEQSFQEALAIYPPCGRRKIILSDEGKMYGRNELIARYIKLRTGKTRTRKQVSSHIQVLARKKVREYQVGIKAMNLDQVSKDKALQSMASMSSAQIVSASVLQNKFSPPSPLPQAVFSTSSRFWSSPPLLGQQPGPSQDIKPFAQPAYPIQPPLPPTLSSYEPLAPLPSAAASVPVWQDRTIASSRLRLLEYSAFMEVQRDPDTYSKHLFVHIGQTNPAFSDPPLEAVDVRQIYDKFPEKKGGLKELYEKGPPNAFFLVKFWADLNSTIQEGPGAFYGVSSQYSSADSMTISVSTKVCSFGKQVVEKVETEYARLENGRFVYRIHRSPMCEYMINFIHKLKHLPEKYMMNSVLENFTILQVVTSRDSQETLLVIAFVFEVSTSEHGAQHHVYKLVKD

[5] = target: T1, Transcriptional enhancer factor TEF-5; experiment: Inhibition of Gal4-fused TEAD3 (unknown origin) interaction with YAP expressed in human HeLa cells assessed as basal transcriptional activity level after 6 hrs by nanoluciferase reporter gene assay; format: cell-based
HeLa [6] = experiment: Antimigratory activity in human HeLa cells at 40 to 80 uM incubated for overnight followed by media replacement and measured every hour for 24 hrs by phase contrast microscopic analysis; format: functional, cell-based
Outline: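 IncuCyte real-time scratch wound assay. Cells were seeded in 96-well plates and grown 36 h, then pretreated overnight with compound. Wells were scratched and the medium was replaced with compound-containing medium. Phase-contrast images of the wound were taken hourly for 24 h and relative wound confluence was calculated; n = 4.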

Rattus norvegicus [7] = organism: Rattus norvegicus; experiment: Inhibition of TEAD in rat VSMC assessed as reduction in CCN1 m-RNA expression at 60 uM by RT-qPCR analysis; outline: as §1
Rattus norvegicus [8] = organism: Rattus norvegicus; experiment: (§2) Inhibition of TEAD (unknown origin) expressed in rat VSMC after 6 hrs by nanoluciferase reporter gene assay
Outline: (§3)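 Rat aortic VSMCs stably transduced with the 8×TEAD secreted nanoluciferase reporter were treated with compound over a concentration range for 6 h. Conditioned medium was assayed for nanoluciferase activity.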

[9] = as §2; outline: as §3
HeLa [10] = experiment: Inhibition of Gal4 expression in human HeLa cells assessed as basal transcriptional activity level at 100 uM after 6 hrs by nanoluciferase reporter gene assay; format: functional, cell-based
HeLa [11] = experiment: Inhibition of TEAD in human HeLa cells assessed as reduction in CTGF m-RNA expression incubated for 2 hrs followed by compound wash out and re-treatment for 4 hrs by NanoGlo assay; format: cell-based
[12] = Inhibition of TEAD in rat VSMC assessed as reduction in CTGF m-RNA expression incubated for 2 hrs followed by compound wash out and re-treatment for 4 hrs by NanoGlo assay
[13] = target: Transcriptional enhancer factor TEF-1 (Homo sapiens, UniProt P28347); experiment: Binding affinity to TEAD1 (194 to 411 residues) (unknown origin) by NMR analysis
Transcriptional enhancer factor TEF-1, sequence (P28347 whole entry, the tested form may be a part): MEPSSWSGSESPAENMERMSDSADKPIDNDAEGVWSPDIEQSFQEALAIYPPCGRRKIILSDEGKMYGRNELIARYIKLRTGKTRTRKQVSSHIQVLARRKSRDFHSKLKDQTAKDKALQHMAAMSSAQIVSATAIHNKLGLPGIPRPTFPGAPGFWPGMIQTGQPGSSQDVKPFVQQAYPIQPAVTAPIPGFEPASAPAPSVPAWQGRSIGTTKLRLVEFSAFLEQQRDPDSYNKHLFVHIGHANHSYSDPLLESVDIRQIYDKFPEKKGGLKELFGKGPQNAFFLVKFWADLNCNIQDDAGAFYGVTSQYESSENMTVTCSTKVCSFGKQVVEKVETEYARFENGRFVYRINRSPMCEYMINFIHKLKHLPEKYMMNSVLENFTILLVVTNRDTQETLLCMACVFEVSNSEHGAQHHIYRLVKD
Outline: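 STD NMR at 700 MHz in PBS pH 7.4 containing 60% D2O, with about 20 μM TEAD1 and 2 mM compound. Saturation time 7 s; on-resonance 0.85 ppm, off-resonance −28 ppm; eight scans. Blank runs without protein or ligand were included.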

With `Cc1ccc2c(c1)c1c3n2CCNC3CCC1` (stereo not drawn) [PIRLINDOLE] the Activity (HeLa [1]) was “Dose-dependent effect”, the pIC50 [2] was 4.15 and the inhibition (Rattus norvegicus [3]) was “Active”. The inhibition [4] was “Active”, the pIC50 [5] was 4.36 and the Activity (HeLa [6]) was “Active”. For the same compound, the inhibition (Rattus norvegicus [7]) was “Active”, the inhibition (Rattus norvegicus [8]) was “Dose-dependent effect” and the pIC50 [9] was 4.62. For the same compound, the inhibition (HeLa [10]) was “inactive”, the inhibition (HeLa [11]) was “Dose-dependent effect” and the pEC50 [12] was 4.24. The Activity [13] was “Active”.
